Reference: ChEMBL document CHEMBL4346709, “Design and Optimization Leading to an Orally Active TTK Protein Kinase Inhibitor with Robust Single Agent Efficacy” (J Med Chem, 2019)
pIC50: −log10 of the molar value.

Key:
[1] = target: T1, Dual specificity protein kinase TTK (Homo sapiens, UniProt P33981); test: Inhibition of TTK autophosphorylation in human CAL51 cells by radioimmuno-precipitation assay; type: cell-based
T1 sequence (P33981 whole entry): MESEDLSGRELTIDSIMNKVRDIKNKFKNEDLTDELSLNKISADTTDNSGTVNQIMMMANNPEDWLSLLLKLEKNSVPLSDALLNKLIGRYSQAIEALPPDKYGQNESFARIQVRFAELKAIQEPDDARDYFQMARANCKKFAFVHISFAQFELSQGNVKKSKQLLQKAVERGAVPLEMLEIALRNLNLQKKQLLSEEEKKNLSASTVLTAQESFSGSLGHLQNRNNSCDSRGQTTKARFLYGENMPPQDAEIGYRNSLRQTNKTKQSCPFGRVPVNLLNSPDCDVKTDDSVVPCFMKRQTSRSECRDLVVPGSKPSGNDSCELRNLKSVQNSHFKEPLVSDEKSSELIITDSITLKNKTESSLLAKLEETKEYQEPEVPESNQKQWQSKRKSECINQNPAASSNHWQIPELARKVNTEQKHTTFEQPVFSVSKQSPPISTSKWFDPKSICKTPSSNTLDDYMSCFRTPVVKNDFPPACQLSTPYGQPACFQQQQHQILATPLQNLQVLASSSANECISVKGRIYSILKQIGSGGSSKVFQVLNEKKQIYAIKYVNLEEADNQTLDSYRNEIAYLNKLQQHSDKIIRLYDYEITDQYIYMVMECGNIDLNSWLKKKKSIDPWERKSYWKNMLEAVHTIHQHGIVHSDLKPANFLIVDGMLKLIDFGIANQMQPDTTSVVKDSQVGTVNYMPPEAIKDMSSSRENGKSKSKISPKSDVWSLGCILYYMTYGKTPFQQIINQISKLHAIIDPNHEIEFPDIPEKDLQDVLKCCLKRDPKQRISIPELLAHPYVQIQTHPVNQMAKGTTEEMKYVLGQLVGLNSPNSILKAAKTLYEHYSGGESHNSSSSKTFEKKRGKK

[2] = target: T1, Dual specificity protein kinase TTK; test: Inhibition of TTK in human CAL51 cells assessed as decrease in phosphorylated TTK T686 levels after 1 hr by Western blot analysis; type: cell-based
[3] = target: Leucine-rich repeat serine/threonine-protein kinase 2 (Homo sapiens, UniProt Q5S007, G2019S); test: Inhibition of recombinant human GST-tagged LRRK2 G2019S mutant catalytic domain (970 to 2527 residues) expressed in baculovirus expression system using LRRKtide as substrate measured after 1 hr by Alexa-fluor-647 ADP tracer-based ADAPTA assay
Sequence of Leucine-rich repeat serine/threonine-protein kinase 2 (Q5S007 whole entry G2019S, the tested form may be a part): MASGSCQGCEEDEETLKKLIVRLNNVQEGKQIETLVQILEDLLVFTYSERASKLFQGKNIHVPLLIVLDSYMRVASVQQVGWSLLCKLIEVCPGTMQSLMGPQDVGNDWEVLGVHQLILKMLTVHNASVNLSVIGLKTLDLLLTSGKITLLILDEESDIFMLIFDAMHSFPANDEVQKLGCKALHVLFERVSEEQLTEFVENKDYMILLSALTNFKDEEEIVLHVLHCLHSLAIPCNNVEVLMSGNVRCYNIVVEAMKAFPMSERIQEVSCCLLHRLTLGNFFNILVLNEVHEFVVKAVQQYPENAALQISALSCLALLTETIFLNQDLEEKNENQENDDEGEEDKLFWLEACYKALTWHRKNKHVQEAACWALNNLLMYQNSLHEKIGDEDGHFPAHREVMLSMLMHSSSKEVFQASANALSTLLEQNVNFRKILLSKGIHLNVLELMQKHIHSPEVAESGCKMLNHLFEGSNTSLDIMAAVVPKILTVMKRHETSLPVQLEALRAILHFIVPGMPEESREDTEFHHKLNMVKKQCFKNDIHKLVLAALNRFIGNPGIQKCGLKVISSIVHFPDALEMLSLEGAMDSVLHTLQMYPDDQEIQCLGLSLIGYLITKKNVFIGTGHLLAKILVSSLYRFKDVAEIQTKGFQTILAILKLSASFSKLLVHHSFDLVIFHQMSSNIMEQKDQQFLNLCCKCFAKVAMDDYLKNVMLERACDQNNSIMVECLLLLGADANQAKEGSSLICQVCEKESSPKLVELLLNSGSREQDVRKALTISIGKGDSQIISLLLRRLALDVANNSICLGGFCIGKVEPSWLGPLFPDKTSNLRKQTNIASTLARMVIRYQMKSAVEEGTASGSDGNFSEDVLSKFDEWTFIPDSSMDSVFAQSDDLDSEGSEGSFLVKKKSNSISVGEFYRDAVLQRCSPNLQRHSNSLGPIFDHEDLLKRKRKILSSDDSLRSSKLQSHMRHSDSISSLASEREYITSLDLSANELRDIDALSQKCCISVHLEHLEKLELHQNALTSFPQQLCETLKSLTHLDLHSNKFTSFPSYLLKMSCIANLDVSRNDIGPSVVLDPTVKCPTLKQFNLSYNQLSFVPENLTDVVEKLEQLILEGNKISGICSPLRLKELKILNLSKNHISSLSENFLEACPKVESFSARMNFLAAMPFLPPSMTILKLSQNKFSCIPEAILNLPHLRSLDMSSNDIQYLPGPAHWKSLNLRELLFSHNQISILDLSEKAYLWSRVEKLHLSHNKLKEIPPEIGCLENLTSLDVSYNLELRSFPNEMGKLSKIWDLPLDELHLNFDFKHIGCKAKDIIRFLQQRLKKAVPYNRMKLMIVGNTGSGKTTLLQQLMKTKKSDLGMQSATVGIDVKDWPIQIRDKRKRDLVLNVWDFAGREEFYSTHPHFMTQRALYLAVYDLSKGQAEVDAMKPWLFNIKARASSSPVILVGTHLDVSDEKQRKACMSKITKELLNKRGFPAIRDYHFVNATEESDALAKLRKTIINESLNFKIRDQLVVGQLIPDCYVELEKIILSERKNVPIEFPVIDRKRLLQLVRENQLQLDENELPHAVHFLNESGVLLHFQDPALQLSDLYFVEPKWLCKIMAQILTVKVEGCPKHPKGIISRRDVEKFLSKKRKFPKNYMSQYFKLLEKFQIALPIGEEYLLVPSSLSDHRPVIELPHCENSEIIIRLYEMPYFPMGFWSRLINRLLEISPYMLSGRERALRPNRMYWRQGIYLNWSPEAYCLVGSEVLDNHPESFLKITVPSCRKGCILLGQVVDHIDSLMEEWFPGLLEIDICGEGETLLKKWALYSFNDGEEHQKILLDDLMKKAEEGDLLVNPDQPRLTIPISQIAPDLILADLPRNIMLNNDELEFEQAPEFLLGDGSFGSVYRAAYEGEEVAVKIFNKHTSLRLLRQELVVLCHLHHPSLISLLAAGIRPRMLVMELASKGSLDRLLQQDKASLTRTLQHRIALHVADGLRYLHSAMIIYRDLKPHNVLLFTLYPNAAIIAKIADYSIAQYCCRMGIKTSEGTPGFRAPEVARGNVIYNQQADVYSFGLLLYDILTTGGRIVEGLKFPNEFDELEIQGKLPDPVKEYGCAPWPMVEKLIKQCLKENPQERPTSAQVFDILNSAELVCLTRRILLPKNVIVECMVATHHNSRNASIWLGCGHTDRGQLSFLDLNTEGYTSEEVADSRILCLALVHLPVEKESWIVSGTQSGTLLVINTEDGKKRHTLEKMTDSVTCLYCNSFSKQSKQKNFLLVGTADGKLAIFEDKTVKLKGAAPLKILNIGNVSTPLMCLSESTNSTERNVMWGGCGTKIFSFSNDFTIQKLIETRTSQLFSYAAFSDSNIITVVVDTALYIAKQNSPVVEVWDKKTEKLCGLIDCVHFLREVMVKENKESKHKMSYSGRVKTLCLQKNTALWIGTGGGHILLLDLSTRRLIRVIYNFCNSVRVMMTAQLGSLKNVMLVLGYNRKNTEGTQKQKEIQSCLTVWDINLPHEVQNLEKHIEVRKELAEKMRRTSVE

LRRK2 G2019S mutant = LRRK2 G2019S mutant (Homo sapiens, UniProt Q5S007, G2019S); test: Inhibition of recombinant human GST-tagged LRRK2 G2019S mutant catalytic domain (970 to 2527 residues) expressed in baculovirus expression system at 3 uM using LRRKtide as substrate measured after 1 hr by Alexa-fluor-647 ADP tracer-based ADAPTA assay relative to control; details: probe LRRKtide
Sequence of LRRK2 G2019S mutant (Q5S007 whole entry G2019S, the tested form may be a part): as above
In short: (§1)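 Kinase selectivity panel: single-point assessment at 3 µM, n=1.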

[4] = target: T2, Dual specificity tyrosine-phosphorylation-regulated kinase 3 (Homo sapiens, UniProt O43781); test: Inhibition of recombinant human full length GST-tagged DYRK3 expressed in baculovirus expression system by Z'-LYTE assay
T2 sequence (O43781 whole entry): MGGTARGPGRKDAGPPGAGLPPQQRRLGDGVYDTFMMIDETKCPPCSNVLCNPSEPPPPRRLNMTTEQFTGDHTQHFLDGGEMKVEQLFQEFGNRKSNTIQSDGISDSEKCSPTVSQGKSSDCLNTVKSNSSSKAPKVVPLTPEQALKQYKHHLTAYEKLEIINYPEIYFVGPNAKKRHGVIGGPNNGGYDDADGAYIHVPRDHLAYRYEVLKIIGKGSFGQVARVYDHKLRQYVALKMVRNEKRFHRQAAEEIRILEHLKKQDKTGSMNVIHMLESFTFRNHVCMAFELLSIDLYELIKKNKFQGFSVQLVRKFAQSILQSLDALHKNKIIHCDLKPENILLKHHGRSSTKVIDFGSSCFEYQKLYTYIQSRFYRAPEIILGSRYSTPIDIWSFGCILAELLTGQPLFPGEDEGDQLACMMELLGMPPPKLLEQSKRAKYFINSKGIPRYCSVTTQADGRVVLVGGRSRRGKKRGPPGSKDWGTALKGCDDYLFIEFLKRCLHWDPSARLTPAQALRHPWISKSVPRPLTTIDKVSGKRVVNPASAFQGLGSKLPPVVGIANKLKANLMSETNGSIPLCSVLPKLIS

[5] = target: T3, Testis-specific serine/threonine-protein kinase 1 (Homo sapiens, UniProt Q9BXA7); test: Inhibition of recombinant human full length His-tagged TSSK1 expressed in baculovirus expression system by Z'-LYTE assay
T3 sequence (Q9BXA7 whole entry): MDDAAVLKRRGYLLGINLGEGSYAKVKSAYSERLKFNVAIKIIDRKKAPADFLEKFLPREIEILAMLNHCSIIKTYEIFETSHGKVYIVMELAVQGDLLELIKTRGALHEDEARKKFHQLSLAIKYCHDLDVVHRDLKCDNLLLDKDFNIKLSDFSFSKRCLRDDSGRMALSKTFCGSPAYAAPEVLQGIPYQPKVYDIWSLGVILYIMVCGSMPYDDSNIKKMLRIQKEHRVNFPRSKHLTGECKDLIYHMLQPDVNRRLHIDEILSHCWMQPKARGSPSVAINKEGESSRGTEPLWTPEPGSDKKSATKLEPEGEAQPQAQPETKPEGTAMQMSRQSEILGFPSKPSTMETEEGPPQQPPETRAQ

[6] = target: T4, Testis-specific serine/threonine-protein kinase 1 (Homo sapiens) (UniProt Q9BXA7); test: Inhibition of recombinant human full length His-tagged TSSK1 expressed in baculovirus expression system at 3 uM by Z'-LYTE assay relative to control; in short: as §1
T4 sequence (whole entry): T3 sequence (Q9BXA7 whole entry)

[7] = target: T5, Leukocyte tyrosine kinase receptor (Homo sapiens, UniProt P29376); test: Inhibition of recombinant human GST-tagged LTK cytoplasmic domain (450 to 864 residues) expressed in baculovirus expression system by Z'-LYTE assay
T5 sequence (P29376 whole entry, the tested form may be a part): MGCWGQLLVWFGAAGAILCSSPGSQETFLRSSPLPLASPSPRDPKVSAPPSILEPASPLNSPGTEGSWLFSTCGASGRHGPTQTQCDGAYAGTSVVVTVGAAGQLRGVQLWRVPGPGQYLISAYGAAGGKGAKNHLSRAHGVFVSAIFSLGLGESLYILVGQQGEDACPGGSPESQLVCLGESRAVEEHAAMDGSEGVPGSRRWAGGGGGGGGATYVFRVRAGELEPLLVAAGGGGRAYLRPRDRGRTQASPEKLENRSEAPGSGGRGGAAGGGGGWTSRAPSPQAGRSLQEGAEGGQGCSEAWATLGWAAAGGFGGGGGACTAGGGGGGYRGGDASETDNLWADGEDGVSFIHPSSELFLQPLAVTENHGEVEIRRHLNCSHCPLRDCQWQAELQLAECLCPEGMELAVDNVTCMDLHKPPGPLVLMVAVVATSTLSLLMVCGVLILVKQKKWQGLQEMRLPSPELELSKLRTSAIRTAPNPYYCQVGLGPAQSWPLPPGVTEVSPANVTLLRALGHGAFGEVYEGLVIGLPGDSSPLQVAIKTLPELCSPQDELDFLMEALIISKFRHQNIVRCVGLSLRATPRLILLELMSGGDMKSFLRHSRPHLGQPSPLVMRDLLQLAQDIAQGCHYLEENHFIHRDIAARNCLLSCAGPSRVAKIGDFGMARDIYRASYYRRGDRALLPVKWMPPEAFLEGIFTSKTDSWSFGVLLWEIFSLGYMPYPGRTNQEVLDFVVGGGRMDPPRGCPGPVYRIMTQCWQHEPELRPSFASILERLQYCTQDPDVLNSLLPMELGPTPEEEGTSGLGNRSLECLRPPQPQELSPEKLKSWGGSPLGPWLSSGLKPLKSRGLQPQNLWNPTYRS

[8] = target: T5, Leukocyte tyrosine kinase receptor; test: Inhibition of recombinant human GST-tagged LTK cytoplasmic domain (450 to 864 residues) expressed in baculovirus expression system at 3 uM by Z'-LYTE assay relative to control; in short: as §1
[9] = Toxicity in CB17 SCID mouse xenografted with human CAL51 cells assessed as loss of body weight at 30 mg/kg, po […] for 16 days and measured up to 31 days; type: organism-based; details: in vivo
In short: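 Female CB17 SCID mice bearing subcutaneous CAL-51 xenografts (2×10^6 cells). Oral dosing once weekly at 30-120 mg/kg, or 30 mg/kg BID once weekly, for 16 days. Body weight loss tracked alongside tumour measurements, against vehicle.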

CAL-51 = test: Induction of apoptosis in human CAL51 cells xenografted in CB17 SCID mouse assessed as activation of cleaved caspase-3 at 10 mg/kg, po measured after 1 to 48 hrs by MSD electrochemiluminescent immunoassay relative to control; type: functional
In short: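 CB17 SCID mice bearing CAL-51 tumours of 300-500 mm3 given compound orally. At preset time points the mice were euthanised and the tumours dissected and snap-frozen in liquid nitrogen. pHH3 Ser10 or cleaved caspase measured by MSD electrochemiluminescent immunoassay kit. Data are mean ± SEM.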

Question: What does the source list for `C[C@@H](Oc1cc(C(=O)N(C)C)ccc1Nc1nc(O[C@H]2CC[C@@](C)(O)CC2)c2c(Cl)c[nH]c2n1)C(F)(F)F`?
Answer: pIC50 [1]: 8.05; pIC50 [2]: 7.96; pIC50 [3]: 12.00; inhibition at 1 h, 3 µM (LRRK2 G2019S mutant): > 80%; pIC50 [4]: 9.98; pIC50 [5]: 9.66; inhibition [6]: > 80%; pIC50 [7]: 9.25; inhibition [8]: > 80%; Activity [9]: Non-Toxic; Activity (CAL-51): 159%
